High-throughput results (PubChem)
An excerpt weighted towards active compounds, which were near 3.2% of everything screened.
Plk1 PBD FP = Plk1 polo box domain binding inhibitors, primary screen, biochemical, fluorescence polarization | Plk1 PBD phosphopeptide binding | inhibition, %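 (tested at about 20 µM)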 | actives 0.13% (n = 97,000); in the data active = inhibition above about 34%, passing the limit was not always enough
PLK1 kinase inh = human PLK1 kinase inhibitors, primary screen, biochemical, TR-FRET; actives 0.53% (n = 97,000); Serine/threonine-protein kinase PLK1 (Homo sapiens), P53350; recombinant PLK1 kinase, TR-FRET peptide phosphorylation; inhibition, % at 10 µM;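 active = inhibition of 50% or more in the single-concentration screen; inactive = inhibition below 50%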
hDAT+cocaine = changed hDAT dopamine uptake under cocaine IC80, either direction, primary screen, cocaine antagonist project, cell-based, LLC-PK1 hDAT, [14C]-dopamine uptake, MLSMR; Sodium-dependent dopamine transporter (Homo sapiens), Q01959; LLC-PK1 hDAT cells, [14C]-dopamine uptake with cocaine IC80; actives deviate in either direction; B-score at 10 µM; actives 1.3% (n = 110,000); AID 449768, 2010;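 active = Z score or B-score, a plate-position-corrected score, falls beyond the plate's 99.7% confidence bounds, in either direction; inactive = both scores lie inside the 99.7% bounds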
Rev-RRE block = HIV-1 Rev-RRE binding inhibitors, primary screen, biochemical, FRET, protein-RNA interaction; AID 704, 2007; actives 0.79% (n = 97,000); Rev peptide-RRE RNA binding; inhibition, % at 8 µM; P05866;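 active = inhibition above the screen-wide mean plus 3 SD, cut at about 35% in these data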
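Probe or stimulus: fluorescein-Rev peptide as binding partner; assay system: Cy5-tagged RRE RNA duplex with fluorescein-tagged Rev peptide; timing: 5 min compound–RNA preincubation, then 15 min with peptide, 25 °C; medium: HEPES pH 7.5 buffer with KCl, MgCl2, NaCl and EDTA; signal: fluorescein-to-Cy5 FRET, 480 nm excitation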
FAK inh = FAK kinase inhibitors, primary screen, biochemical | Focal adhesion kinase 1 (Homo sapiens), Q05397 | biochemical FAK kinase activity assay | inhibition, %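 (tested at 7 µM)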 | actives 0.84% (n = 97,000); in the data active = inhibition above about 19%
EphB4 ephrin blk = EphB4-ephrin-B2 interaction antagonists, primary screen, biochemical, TNYL-RAW peptide probe, fluorescence polarization | Ephrin type-B receptor 4 (Homo sapiens), P54760 | EphB4 LBD / TNYL-RAW-Alexa532 peptide | inhibition, % at 7 µM | AID 720, 2007 | actives 0.15% (n = 97,000);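 active = inhibition above the screen-wide mean inhibition plus 3 SD, cut at about 15% in these data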
Hits are given with their value; ! = a repeat was not active; [ ] = another dose, or the depositor's remark.

Results for Cc1nc(NC(=O)c2cc3c(s2)CCCCC3)sc1C(=O)N(C)C ?
Plk1 PBD FP: inactive; PLK1 kinase inh: inactive; hDAT+cocaine: 2.3; Rev-RRE block: inactive; FAK inh: inactive; EphB4 ephrin blk: inactive

Results for CCOc1cc(/C=N/NC(=O)CNc2ccc(C)cc2)ccc1OC(=O)c1ccccc1 ?
Plk1 PBD FP: inactive; PLK1 kinase inh: inactive; hDAT+cocaine: inactive; Rev-RRE block: inactive; FAK inh: inactive; EphB4 ephrin blk: inactive

How did COC(=O)c1ccccc1NC(=O)CSc1nc(NC(=O)c2ccccc2)c2c(C)c(C)oc2n1 do in these assays?
Plk1 PBD FP: inactive; PLK1 kinase inh: inactive; hDAT+cocaine: inactive; Rev-RRE block: inactive; FAK inh: inactive; EphB4 ephrin blk: inactive

How did COC(=O)c1ccc(NC(=O)CN2CCN(c3cccc(Cl)c3)CC2)cc1 do in these assays?
Plk1 PBD FP: inactive; PLK1 kinase inh: inactive; hDAT+cocaine: inactive; Rev-RRE block: inactive; FAK inh: inactive; EphB4 ephrin blk: 17

How did CCOC(=O)CN1C(=O)S/C(=C/c2ccc(N3CCCCC3)o2)C1=O do in these assays?
Plk1 PBD FP: inactive; PLK1 kinase inh: inactive; hDAT+cocaine: inactive; Rev-RRE block: 111.5[fluorescence artefact?]; FAK inh: inactive; EphB4 ephrin blk: inactive

Results for Cc1cc(C)nc(NN2C(=O)/C(=C/c3ccc(O)cc3)SC2=S)n1 ?
Plk1 PBD FP: inactive; PLK1 kinase inh: inactive; hDAT+cocaine: inactive; Rev-RRE block: 58; FAK inh: inactive; EphB4 ephrin blk: inactive

How did O=C(c1cccc(N2C(=O)C3CC=CCC3C2=O)c1)N1CCCCCC1 (stereo unspecified) do in these assays?
Plk1 PBD FP: inactive; PLK1 kinase inh: inactive; hDAT+cocaine: -8.8; Rev-RRE block: inactive; FAK inh: inactive; EphB4 ephrin blk: inactive

What do the screens show for `Cc1c(Br)c([N+](=O)[O-])nn1C(C)C(=O)NCc1cccs1` (stereo unspecified)?
Plk1 PBD FP: inactive; PLK1 kinase inh: inactive; hDAT+cocaine: -9.4; Rev-RRE block: inactive; FAK inh: inactive; EphB4 ephrin blk: inactive

How did Cc1ccc(Cn2nnnc2CN2CCC(O)(c3ccccc3F)CC2)cc1 do in these assays?
hDAT+cocaine: inactive

What do the screens show for `COc1cc2cc(/C=C/C(=O)c3ccco3)c(Cl)nc2cc1OC`?
Plk1 PBD FP: inactive; PLK1 kinase inh: inactive; hDAT+cocaine: inactive; Rev-RRE block: 79[fluorescence artefact?]; FAK inh: inactive; EphB4 ephrin blk: inactive

How did CCOC(=O)NC(=O)CSc1nc(C)cc(C(F)(F)F)c1C#N do in these assays?
Plk1 PBD FP: inactive; PLK1 kinase inh: inactive; hDAT+cocaine: inactive; Rev-RRE block: 42; FAK inh: inactive; EphB4 ephrin blk: inactive

What do the screens show for `CC(C)c1nnc(NC(=O)C2CCCCC2)s1`?
Plk1 PBD FP: inactive; PLK1 kinase inh: inactive; hDAT+cocaine: inactive; Rev-RRE block: inactive; FAK inh: inactive; EphB4 ephrin blk: inactive

What do the screens show for `Cc1nc2ccccc2c(=O)n1NC(=O)Cc1ccccc1`?
Plk1 PBD FP: inactive; PLK1 kinase inh: inactive; Rev-RRE block: inactive; FAK inh: inactive; EphB4 ephrin blk: inactive

How did COc1ccc(S(=O)(=O)Nc2nc3ccccc3s2)cc1OC do in these assays?
Plk1 PBD FP: inactive; PLK1 kinase inh: inactive; hDAT+cocaine: inactive; Rev-RRE block: inactive; FAK inh: inactive; EphB4 ephrin blk: inactive

Results for O=C(SCC(O)C(O)CS)c1cccs1 (stereo unspecified) ?
hDAT+cocaine: inactive

What do the screens show for `COc1ccc(C2=C(C=Nc3c(C)n(C)n(-c4ccccc4)c3=O)C(c3ccccc3C)c3ccccc3O2)cc1OC` (stereo unspecified)?
Plk1 PBD FP: inactive; PLK1 kinase inh: inactive; hDAT+cocaine: inactive; Rev-RRE block: inactive; FAK inh: inactive; EphB4 ephrin blk: inactive

Results for CCOc1ccc2noc3c2c1C(=O)c1ccccc1-3 ?
Plk1 PBD FP: inactive; PLK1 kinase inh: inactive; hDAT+cocaine: inactive; Rev-RRE block: 133[fluorescence artefact?]; FAK inh: inactive; EphB4 ephrin blk: inactive

What do the screens show for `CSc1ccccc1C(=O)N1CCOCC1`?
Plk1 PBD FP: inactive; PLK1 kinase inh: inactive; hDAT+cocaine: inactive; Rev-RRE block: inactive; FAK inh: inactive; EphB4 ephrin blk: inactive

Results for CCOC(=O)CN1C=C(c2ccc3ccccc3n2)C(C[N+](=O)[O-])c2ccccc21 (stereo unspecified) ?
Plk1 PBD FP: inactive; PLK1 kinase inh: inactive; hDAT+cocaine: inactive; Rev-RRE block: 94[fluorescence artefact?]; FAK inh: inactive; EphB4 ephrin blk: inactive

How did OC(CNCc1ccco1)Cn1c2ccc(Br)cc2c2cc(Br)ccc21 (stereo unspecified) do in these assays?
Plk1 PBD FP: inactive; PLK1 kinase inh: inactive; hDAT+cocaine: inactive; Rev-RRE block: inactive; FAK inh: inactive; EphB4 ephrin blk: inactive

Results for Nc1ccc2c3c(cccc13)CC2 ?
Plk1 PBD FP: inactive; PLK1 kinase inh: inactive; hDAT+cocaine: inactive; Rev-RRE block: 47; FAK inh: inactive; EphB4 ephrin blk: inactive

What do the screens show for `Cn1c(Oc2ccccc2)c(C=O)c2ccccc21`?
Plk1 PBD FP: inactive; PLK1 kinase inh: inactive; hDAT+cocaine: inactive; Rev-RRE block: inactive; FAK inh: inactive; EphB4 ephrin blk: inactive

Results for CC1Cc2ccccc2N1C(=O)CSCC(=O)O (stereo unspecified) ?
Plk1 PBD FP: inactive; PLK1 kinase inh: inactive; hDAT+cocaine: 0.64; Rev-RRE block: inactive; FAK inh: inactive; EphB4 ephrin blk: inactive

Results for COc1ccc(CCNC(=O)COC(=O)c2ccco2)cc1OC ?
Plk1 PBD FP: inactive; PLK1 kinase inh: inactive; hDAT+cocaine: inactive; Rev-RRE block: inactive; FAK inh: inactive; EphB4 ephrin blk: inactive

Results for O=C(COc1ncnc2ccc(Br)cc12)Nc1ccc(N2CCOCC2)cc1 ?
Plk1 PBD FP: inactive; PLK1 kinase inh: inactive; hDAT+cocaine: inactive; Rev-RRE block: inactive; FAK inh: inactive; EphB4 ephrin blk: inactive

What do the screens show for `CC1CC(C)CN(S(=O)(=O)c2ccc(C(=O)Nc3nnc(-c4cccs4)o3)cc2)C1` (stereo unspecified)?
Plk1 PBD FP: inactive; PLK1 kinase inh: inactive; Rev-RRE block: inactive; FAK inh: inactive; EphB4 ephrin blk: inactive

Results for CCOC(=O)/C(C#N)=C1/SC(CCO)C(=O)N1c1ccccc1 (stereo unspecified) ?
Plk1 PBD FP: inactive; PLK1 kinase inh: inactive; hDAT+cocaine: inactive; Rev-RRE block: inactive; FAK inh: 23; EphB4 ephrin blk: inactive

Results for CCOC(=O)C1=C(O)/C(=C/c2cn(CC(=O)NCC3CCCO3)c3ccccc23)SC1=Nc1ccc(C)cc1 (stereo unspecified) ?
Plk1 PBD FP: inactive; PLK1 kinase inh: inactive; hDAT+cocaine: inactive; Rev-RRE block: 40.7; FAK inh: inactive; EphB4 ephrin blk: inactive

What do the screens show for `O=C(CN1CCCN(Cc2ccc(F)cc2Cl)C1=O)NCc1ccccc1`?
Plk1 PBD FP: inactive; PLK1 kinase inh: inactive; hDAT+cocaine: 2.63; Rev-RRE block: inactive; FAK inh: inactive; EphB4 ephrin blk: inactive
